The values that follow come from PubChem BioAssay AID743061 (The Scripps Research Institute Molecular Screening Center, 2013).

The structures appear in SMILES notation.

In this assay the target is Methionine--tRNA ligase, mitochondrial (Homo sapiens) (UniProt Q96GW9). Put plainly: inhibitors of human mitochondrial MetRS, late-stage follow-up, selectivity assay for T. brucei MetRS inhibitor project, biochemical, radioactivity, round 1 (AID 743061).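 Also: 0% = DMSO with full reaction and 100% = DMSO wells lacking tRNA.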 The conditions noted are these: recombinant human mtMetRS, [3H]Met tRNA charging, at 1 µM, stronger effect = higher value. The gist of the method: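 System: human mitochondrial MetRS enzyme / Buffer or medium: pH 8.0 reaction buffer containing 2.5 mM ATP / Probe or stimulus: 240 nM [3H]methionine with bulk E. coli tRNA acceptor / Doses: 10 and 1 µM / Times: 15 min compound–enzyme preincubation, then 1 h reaction at room temperature / Detection: scintillation counts of TCA-precipitated charged tRNA on filters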
For the molecule `O=C(NNC(=O)c1cc(-c2ccc(Cl)c(Cl)c2)nc2ccccc12)Nc1ccccc1`, the inhibition is -17.1%.
For `Cc1ccc(NC(=O)CN(C)C(=O)CCSc2ccc(F)cc2)cc1`, the inhibition was -35.7%.
On to `O=C(NCCc1nc2ccccc2[nH]1)c1c(F)cccc1F`, for which the inhibition came out at 0.56%.
To `COc1ccc(CNC(=O)CSc2nnc3c(n2)[nH]c2ccc(F)cc23)cc1` belongs -29.7%.
Turning to `O=C(NCCc1nc2ccccc2[nH]1)c1ccc(Cl)c(Cl)c1`, the inhibition is 2.38%.
To `CCN(CC)C(=O)C(=O)c1cn(CC(=O)Nc2ccccc2OC)c2ccccc12` belongs -10.6%; to `CC(=O)c1ccc(N2CCN(C(=O)CCCn3c(=O)[nH]c4ccc(Br)cc4c3=O)CC2)cc1`, -14.1%; to `CCO[C@@H]1OC(C(=O)NCc2nc3ccccc3[nH]2)=C[C@H](c2ccc(Br)cc2)[C@H]1CCCO`, -4.89%.
With `COc1cccc(NC(=O)C2CC(=O)n3c(nc4ccccc43)N2)c1` (configuration not stated), the inhibition came out at 1.46%.
Consider `COc1ccccc1-n1c(SCC(=O)Nc2ccc(Cl)cc2)nc(O)c(Cc2ccccc2)c1=O`, for which the inhibition is -31.6%.
Take `COc1ccccc1NC(=O)CSc1nnc2c(n1)[nH]c1ccc(C)cc12`: the inhibition was -3.56%.
To `CCN(CC)C(=O)C(=O)c1cn(CC(=O)N(CC)c2ccccc2)c2ccccc12` belongs 2.19%.
To `Cc1ccc(CNC(=O)CSc2nnc3c(n2)[nH]c2ccc(C)cc23)cc1` belongs 1.77%.
For `O=C(NCc1nc2ccccc2[nH]1)C1=C[C@@H](c2ccc(Br)cc2)C[C@@H](OCc2ccc(CO)cc2)O1` the value was -11.6%.
As to `CN(Cc1cc(Cl)cc(Cl)c1)[C@H]1C[C@H]2c3[nH]c4ccccc4c3CCN2C(=O)[C@H]1CO`, the inhibition was found to be 14%.
For the molecule `CC(=O)N(CCc1ccccc1)C1CC(=O)N(c2ccc(Br)cc2)C1=O` (configuration not stated), the inhibition was -17.2%.
For `COc1ccc(CCN(C(=S)Nc2ccccc2)C2CC(=O)N(c3ccc(Cl)cc3)C2=O)cc1` (configuration not stated) the value was 10.6%.
